Test results: ChEMBL document CHEMBL6134796, “Development and Evaluation of Indole-Based Phospholipase D Inhibitors for Lung Cancer Immunotherapy” (J Med Chem, 2025)
pIC50: −log10 of the molar value. Active and inactive are the calls of the source.

Assays:
Mus musculus = assay: In vivo inhibition of KRAS activation in male C57BL/6 mouse allografted with mouse Lewis lung carcinoma cell line assessed as decrease in IKBalpha phosphorylation at 10 mg/kg, po; format: functional, organism-based
[1] = Toxicity in male C57BL/6 mouse assessed as effect on body weight at 10 mg/kg, po measured every other day for 3 weeks; format: organism-based; settings: in vivo, 504 h
A549 [2] = assay: Inhibition of PLD1 F614A mutant (unknown origin) overexpressed in human A549 cells; format: cell-based
Outline: (§1)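 A549 cells transfected with wild-type PLD1, PLD1 mutants (L425A, F614A, F789A) or PLD2, then compound-treated. PLD activity measured as [3H]phosphatidylbutanol formed in the presence of 1-butanol after [3H]myristic acid labeling, expressed as % of total lipid cpm. At least three independent experiments.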

A549 [3] = assay: Induction of apoptosis in human A549 cells measured up to 48 hrs in presence of gemcitabine by Annexin V-FITC and PI staining based flow cytometry analysis; format: functional, cell-based
Outline: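 A549 cells given compound, gemcitabine, or both. Apoptosis assessed by PI staining, annexin V flow cytometry, cleaved PARP immunoblot, and caspase-3 activity. For caspase-3: drugs at 10 μM for 48 h, then 1 μM NucView 488 substrate for 30 min, with 1 μM Hoechst 33342, read by plate fluorescence.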

[4] = biological target: T1, Phospholipase D1 (Mus musculus) (UniProt Q9Z280); assay: In vivo inhibition of PLD1 in male C57BL/6 mouse allografted with mouse Lewis lung carcinoma cell line assessed as increase in CD4+ cell population at 10 mg/kg, po by immunofluorescence analysis; format: functional, organism-based
T1 sequence (whole entry): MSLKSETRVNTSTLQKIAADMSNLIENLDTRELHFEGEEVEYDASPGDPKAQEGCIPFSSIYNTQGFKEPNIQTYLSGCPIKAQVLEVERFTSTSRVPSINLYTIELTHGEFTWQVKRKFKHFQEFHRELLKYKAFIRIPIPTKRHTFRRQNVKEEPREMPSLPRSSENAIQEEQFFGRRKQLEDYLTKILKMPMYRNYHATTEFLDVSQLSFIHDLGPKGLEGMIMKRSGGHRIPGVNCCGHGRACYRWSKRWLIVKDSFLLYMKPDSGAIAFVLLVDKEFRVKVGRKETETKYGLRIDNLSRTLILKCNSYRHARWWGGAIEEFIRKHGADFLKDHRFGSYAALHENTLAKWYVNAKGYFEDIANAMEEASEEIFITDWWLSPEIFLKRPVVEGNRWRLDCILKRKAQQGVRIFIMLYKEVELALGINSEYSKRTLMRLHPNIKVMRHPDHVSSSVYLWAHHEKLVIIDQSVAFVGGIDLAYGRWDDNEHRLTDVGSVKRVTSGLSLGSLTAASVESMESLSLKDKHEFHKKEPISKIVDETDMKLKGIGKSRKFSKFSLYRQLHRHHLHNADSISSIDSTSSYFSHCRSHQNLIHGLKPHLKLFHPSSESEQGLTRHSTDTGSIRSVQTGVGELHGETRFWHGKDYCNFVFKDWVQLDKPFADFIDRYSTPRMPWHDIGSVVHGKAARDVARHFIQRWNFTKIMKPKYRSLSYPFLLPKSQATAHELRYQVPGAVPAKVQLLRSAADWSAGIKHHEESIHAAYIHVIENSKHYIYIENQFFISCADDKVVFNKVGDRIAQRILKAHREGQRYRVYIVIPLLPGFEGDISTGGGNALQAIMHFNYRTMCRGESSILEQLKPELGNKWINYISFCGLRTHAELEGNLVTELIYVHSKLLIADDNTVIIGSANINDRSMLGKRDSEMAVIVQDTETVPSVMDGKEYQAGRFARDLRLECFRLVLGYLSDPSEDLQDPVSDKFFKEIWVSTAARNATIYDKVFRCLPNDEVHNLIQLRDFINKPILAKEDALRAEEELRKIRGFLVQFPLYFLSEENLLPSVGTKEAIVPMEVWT
Outline: (§2)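 Same LLC syngeneic C57BL/6 model, 10 mg/kg PO every other day for 3 weeks. Tumor tissues were stained by immunofluorescence for CD80+ and CD163+ cells, CD8+ T cells, and CD4+/IL-17+ and Treg populations. Nuclei were counterstained with 1 μM Hoechst 33342 and imaged by confocal microscopy.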

A549 [5] = assay: Downregulation of CD24 expression in human A549 cells by flow cytometry analysis; format: functional, cell-based
Outline: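 A549 cells treated with compound. Surface "don't eat-me" and "eat-me" markers measured by flow cytometry.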

[6] = tested on: Lewis lung carcinoma cell line; assay: Antitumor activity against mouse Lewis lung carcinoma cell line allografted in […] male C57BL/6 mouse model assessed as increase in cell apoptosis at 10 mg/kg, po measured every other day for 3 weeks; format: functional, organism-based
HCT-116 = assay: Residual PLD activity in human HCT-116 cells at 10 uM measured after 1 hr by amplex red phospholipase D assay as % of control
A549 [7] = assay: Inhibition of cell invasion in human A549 cells measured after 24 hrs by crystal violet staining based light microscopic analysis; format: functional
[8] = tested on: Lewis lung carcinoma cell line; assay: Antitumor activity against mouse Lewis lung carcinoma cell line allografted in male C57BL/6 mouse model assessed as recovery of spleen weight at 10 mg/kg, po measured every other day for 3 weeks; format: functional, organism-based
Outline: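 Syngeneic model: 6-week-old male C57BL/6 mice given 3 × 10^5 LLC cells in 50 μL PBS subcutaneously in the flank. At day 7, mice were randomized to vehicle PO daily or 10 mg/kg PO every other day for 3 weeks. Caliper volume was taken every 2 days as ([…])/2, with tumor weight at end. Spleen size and weight were recorded. Ki67 and cleaved caspase-3 were scored by IHC (DAB, hematoxylin).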

HCC44 = assay: Cytotoxicity against human HCC44 cells assessed as inhibition of cell growth incubated for 48 hrs by WST-1 assay; format: functional, cell-based; settings: HCC44, 48 h
Outline: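 WST-1 viability assay. Cells seeded at 5 × 10^3 per well and incubated 24 h at 37 °C, then exposed to drug for 48 h. Absorbance read at 450 nm, in triplicate. IC50 taken as the concentration giving 50% growth inhibition versus control.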

A549 (human) = assay: Cytotoxicity against human A549 cells assessed as decrease in cell growth by WST-1 assay; settings: time 2-48 hrs
[9] = biological target: T1, Phospholipase D1 (Mus musculus); assay: In vivo inhibition of PLD1 in male C57BL/6 mouse allografted with mouse Lewis lung carcinoma cell line assessed as increase in IL-17+ th17 cell population at 10 mg/kg, po by immunofluorescence analysis; format: functional, organism-based; outline: as §2
[10] = biological target: T1, Phospholipase D1 (Mus musculus); assay: In vivo inhibition of PLD1 in male C57BL/6 mouse allografted with mouse Lewis lung carcinoma cell line assessed as increase in CD8+T cell population at 10 mg/kg, po by immunofluorescence analysis; format: functional, organism-based; outline: as §2
A549 [11] = assay: Upregulation of CRT expression in human A549 cells by flow cytometry analysis; format: functional, cell-based
Outline: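 A549 cells treated with compound; surface "eat-me" and "don't eat-me" signal proteins measured by flow cytometry; at least three independent experiments, mean ± SEM.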

[12] = biological target: Phospholipase D2 (Homo sapiens) (UniProt O14939); assay: Inhibition of PLD2 (unknown origin) overexpressed in human A549 cells; format: cell-based; outline: as §1
Chain of Phospholipase D2 (Homo sapiens) (O14939 whole entry): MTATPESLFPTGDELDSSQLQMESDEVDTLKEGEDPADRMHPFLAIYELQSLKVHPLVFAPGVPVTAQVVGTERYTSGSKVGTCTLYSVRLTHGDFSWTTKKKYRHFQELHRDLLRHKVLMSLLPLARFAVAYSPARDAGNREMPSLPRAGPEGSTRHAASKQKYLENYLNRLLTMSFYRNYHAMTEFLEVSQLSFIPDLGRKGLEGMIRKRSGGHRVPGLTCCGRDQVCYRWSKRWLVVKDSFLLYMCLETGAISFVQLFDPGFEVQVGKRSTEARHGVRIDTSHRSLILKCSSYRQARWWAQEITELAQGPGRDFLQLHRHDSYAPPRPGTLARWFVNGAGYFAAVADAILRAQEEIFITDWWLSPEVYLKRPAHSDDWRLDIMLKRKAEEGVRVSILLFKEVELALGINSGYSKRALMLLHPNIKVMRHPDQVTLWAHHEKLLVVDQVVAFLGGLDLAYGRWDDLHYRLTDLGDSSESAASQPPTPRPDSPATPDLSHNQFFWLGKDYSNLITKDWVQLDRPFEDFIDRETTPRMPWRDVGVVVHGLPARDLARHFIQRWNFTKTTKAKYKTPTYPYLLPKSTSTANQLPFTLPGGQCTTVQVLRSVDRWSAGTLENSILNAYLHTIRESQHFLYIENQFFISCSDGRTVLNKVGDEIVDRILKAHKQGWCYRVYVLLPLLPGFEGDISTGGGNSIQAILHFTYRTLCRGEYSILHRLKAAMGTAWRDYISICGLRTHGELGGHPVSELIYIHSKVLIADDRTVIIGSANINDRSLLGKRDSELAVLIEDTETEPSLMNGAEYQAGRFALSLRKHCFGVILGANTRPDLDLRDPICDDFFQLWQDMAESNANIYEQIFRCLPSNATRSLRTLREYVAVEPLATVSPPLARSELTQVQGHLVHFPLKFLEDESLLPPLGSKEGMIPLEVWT

O=C(CCc1c[nH]c2ccccc12)Nc1cc(C(F)(F)F)cc(C(F)(F)F)c1
inactive: inhibition (A549 [2]) | inhibition [12]
26.6%: level, % of control (HCT-116)
active: inhibition (Mus musculus) | Activity (A549 [3]) | inhibition [4] | Activity (A549 [5]) | Activity [6] | inhibition (A549 [7]) | Activity [8] | Activity (A549 (human)) Time-dependent-effect | inhibition [9] | inhibition [10] | Activity (A549 [11])
Non-toxic: Activity [1]
4.65: pIC50 (HCC44)
